Assay outcomes: PubChem BioAssay, several laboratories
WT yeast gro inh: growth inhibition of WT strain, primary screen, mitochondrial fusion inhibitor project, WT and mutant strains, chemical genetic. mitochondrial fusion phenotypic screen. inhibition, % at 10 µM. hit rate 2.1% among 190,000. AID 1362, 2008; in the data active means inhibition above about 58%; tested in S. cerevisiae
Hck-Nef inh: inhibitors of Nef-activated human Hck kinase, primary screen, biochemical, Z-Lyte FRET, 384-well, Hck-YEEI; Recombinant Hck-YEEI plus Nef, Z-Lyte FRET kinase assay; inhibition, % at 20 µM; hit rate 0.68% among 220,000;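 active means Hck-Nef kinase inhibition above about 50%, limit read from the data; inactive means inhibition below that limit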;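 further: 0% = DMSO with Hck plus Nef and 100% = Hck alone without Nef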
Target sequence (P08631 whole entry, looked up): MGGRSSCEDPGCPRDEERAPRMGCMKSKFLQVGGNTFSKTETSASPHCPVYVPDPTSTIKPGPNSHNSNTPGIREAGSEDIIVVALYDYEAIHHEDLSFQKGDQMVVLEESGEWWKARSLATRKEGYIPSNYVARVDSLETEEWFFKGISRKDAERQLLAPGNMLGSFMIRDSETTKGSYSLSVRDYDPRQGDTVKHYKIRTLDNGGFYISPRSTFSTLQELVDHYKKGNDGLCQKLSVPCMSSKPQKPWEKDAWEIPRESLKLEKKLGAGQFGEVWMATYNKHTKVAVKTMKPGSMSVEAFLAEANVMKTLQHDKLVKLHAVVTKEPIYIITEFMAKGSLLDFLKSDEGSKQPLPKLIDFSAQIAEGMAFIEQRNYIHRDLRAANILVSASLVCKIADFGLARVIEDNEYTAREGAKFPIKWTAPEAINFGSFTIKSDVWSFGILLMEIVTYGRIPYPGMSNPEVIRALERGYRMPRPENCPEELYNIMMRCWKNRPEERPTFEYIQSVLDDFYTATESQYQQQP
Arbovirus anti: antivirals against arbovirus infection, primary screen, cell-based, full library, 10K replicate subset; hit rate 0.37% among 200,000; inhibition, % at 10 µM; arbovirus infection cell-based antiviral screen; in the data active means inhibition above about 30%
Biofilm kill mix: clotrimazole potentiators killing C. albicans biofilm, primary screen, 4-compound mixtures. AID 1242, 2008. hit rate 0.02% among 120,000. C. albicans biofilm persisters + clotrimazole, fluorescence viability; primary screen in compound mixtures of four per well. inhibition, % at 7.6 µM;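 active means inhibition above 30.3% in the primary screen of four-compound pools, then above 30% when the compound was retested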;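 further: compounds exposed to preformed 24 h biofilms for 48 h; 0% = untreated biofilm control and 100% = clotrimazole plus chlorhexidine kill blank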
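Probe or stimulus – Clotrimazole 50 µg/mL co-treatment · System – C. albicans biofilms · Schedule – 24 h biofilm formation, then 48 h compound exposure, 37 °C · Evaluation – percent inhibition of biofilm viability · Technique – 2-h Alamar Blue fluorescence, 535/590 nm excitation/emission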
RAM network inh: inhibitors of the yeast RAM network, primary screen, dse1pr::URA3 reporter, 5-FOA selection; S. cerevisiae dse1pr::URA3 reporter, 5-FOA growth OD615, 2 d; analog-sensitive cbk1-as2 kinase mutant strain; inhibition, % at 50 µM; hit rate 1.8% among 190,000; AID 868, 2007;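 active means inhibition above a set limit, 3 SD over mean compound inhibition, cut at about 8.4% in these data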;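 further: 0% = DMSO-only wells with no growth and 100% = 10 µM 1-NA-PP1 full growth; inhibition rescues growth on 5-FOA so higher OD means more RAM inhibition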
NCF1 inh: p47phox/p22phox peptide binding inhibitors, primary screen, biochemical, uHTS, NADPH oxidase regulatory subunit; inhibition, % at 24.7 µM; fluorescence polarization, 2 h; Neutrophil cytosol factor 1 (Homo sapiens), P14598; hit rate 0.53% among 220,000;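 active means inhibition above about 30%, limit read from the data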;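 further: 0% = p47phox with labelled peptide and 100% = labelled peptide alone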
An asterisk follows results filed as active. Shown are actives, neighbours in structure and some others; about 4.6% of the full set was active somewhere.

Cc1cccc(OCc2n[nH]c(=S)n2Cc2ccccc2)c1 was read as WT yeast gro inh 65.4*, Hck-Nef inh 28.3, Arbovirus anti 3.0, Biofilm kill mix 6.2, RAM network inh 0.1 and NCF1 inh -12.8.
NS(=O)(=O)c1ccc(CCNC(=O)CSCc2ccccc2)cc1 was read as WT yeast gro inh 7.2, Hck-Nef inh 12.5, Arbovirus anti 4.3, Biofilm kill mix 15.2, RAM network inh 0.6 and NCF1 inh -6.2.
For CCOCCCNC(=O)c1cc(Sc2ccc(C)cc2)nc2ccccc12 the results were WT yeast gro inh -8.0, Hck-Nef inh 2.0, Arbovirus anti -1.8, Biofilm kill mix 15.8, RAM network inh 10.9* and NCF1 inh -1.1.
CCOc1ccc(/C=N/OCC(=O)Nc2ccc(OCc3ccccc3)cc2)cc1OC was read as WT yeast gro inh 3.2, Hck-Nef inh 3.3, Arbovirus anti -13.7, Biofilm kill mix 10.7, RAM network inh 11.3* and NCF1 inh -18.5.
Screening COc1ccc([N+](=O)[O-])cc1NC(=S)NC(NC(=O)C(c1ccccc1)c1ccccc1)C(Cl)(Cl)Cl (stereo not given) returned WT yeast gro inh -4.0, Hck-Nef inh 0.7, Arbovirus anti -15.3, RAM network inh 2.0 and NCF1 inh -49.3.
`CC1(C(=O)OCC(=O)c2c[nH]c3ccccc23)CC1(Cl)Cl` (stereo not given) gave WT yeast gro inh 67.2*, Hck-Nef inh -0.3, Arbovirus anti -11.8, RAM network inh -1.6 and NCF1 inh -10.5.
For O=C(CSc1nnc(Nc2ccccc2)s1)NCc1cccs1 the results were WT yeast gro inh -0.3, Hck-Nef inh 2.0, Arbovirus anti -10.2, Biofilm kill mix 7.7, RAM network inh 4.0 and NCF1 inh -6.6.
For COc1cc(-n2c(=O)c3ccccc3n(CC(=O)c3ccccc3)c2=O)cc(OC)c1OC the results were WT yeast gro inh -1.3, Hck-Nef inh 12.5, Arbovirus anti -4.8, Biofilm kill mix 31.6, RAM network inh 4.7 and NCF1 inh 21.1.
Screening CCOC(=O)c1c(-c2ccccc2)csc1NC(=O)CSc1nnnn1C returned WT yeast gro inh 16.1, Hck-Nef inh 4.1, Arbovirus anti -17.1, RAM network inh 7.6 and NCF1 inh -21.1.
Screening CC1Cc2ccccc2N1C(=O)Cn1c(=O)cc(O)c2ccccc21 (stereo not given) returned WT yeast gro inh 96.8*, Hck-Nef inh -0.3, Arbovirus anti -10.5, RAM network inh 1.4 and NCF1 inh -7.4.
`Cc1[nH]n(C(N)=S)c(=O)c1N=Nc1cc(-c2ccc(Br)cc2)[nH]n1` gave WT yeast gro inh 24.8, Hck-Nef inh 24.2, Arbovirus anti 20.3, Biofilm kill mix 7.1, RAM network inh 5.7 and NCF1 inh -4.4.
COc1ccc(CCNC(=O)C/C(C)=N/NC(=O)c2ccc(N)cc2)cc1OC was read as WT yeast gro inh 0.6, Hck-Nef inh 0.1, Arbovirus anti -0.9, RAM network inh 3.8 and NCF1 inh 81.3*.
COC(=O)C(CC(C)C)NC(=O)c1cccs1 (stereo not given) was read as WT yeast gro inh -4.3, Hck-Nef inh 2.9, Arbovirus anti 13.5, Biofilm kill mix 13.8, RAM network inh -0.4 and NCF1 inh -1.2.
Screening COc1cc(/C=N/OCC(=O)NC2CCCCC2)ccc1OCc1ccccc1 returned WT yeast gro inh -11.0, Hck-Nef inh 0.7, Arbovirus anti -9.9, Biofilm kill mix 6.6, RAM network inh 7.2 and NCF1 inh -15.9.
C/C(=N\NC(=O)c1ccccc1O)c1ccc(Br)s1 was read as WT yeast gro inh 65.9*, Hck-Nef inh 2.2, Arbovirus anti -6.8, Biofilm kill mix 18.1, RAM network inh 3.8 and NCF1 inh -9.4.
`Cc1ccnc(SCc2cc(=O)c(OC(=O)c3ccc(Br)o3)co2)n1` gave WT yeast gro inh 17.1, Hck-Nef inh 1.1, Arbovirus anti -6.6, Biofilm kill mix 18.2, RAM network inh 2.5 and NCF1 inh -5.5.
For COc1ccc(NC(=O)C(Sc2ccccc2)c2ccccc2)c(OC)c1 (stereo not given) the results were WT yeast gro inh 16.9, Hck-Nef inh -0.1, Arbovirus anti -14.0, Biofilm kill mix 7.9, RAM network inh 1.8 and NCF1 inh -25.0.
